Compound activity deposited in PubChem by The Scripps Research Institute Molecular Screening Center.
Sampled rows, rich in hits. Any-hit rate of the full collection: about 2%.
TDP2 inh = TDP2 (human) inhibition, absorbance primary screen. O95551. 370,000 compounds, 0.34% hits. inhibition, % at 12.8 µM. recombinant TDP2, T5PNP hydrolysis, p-nitrophenol absorbance 415 nm. AID 720702;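 active = inhibition above the mean of all tested compounds plus 3 SD, set per campaign, cut at about 25% in these data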;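 note: 0% = DMSO with enzyme and 100% = buffer with substrate but no TDP2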
Target sequence (O95551 whole entry, looked up): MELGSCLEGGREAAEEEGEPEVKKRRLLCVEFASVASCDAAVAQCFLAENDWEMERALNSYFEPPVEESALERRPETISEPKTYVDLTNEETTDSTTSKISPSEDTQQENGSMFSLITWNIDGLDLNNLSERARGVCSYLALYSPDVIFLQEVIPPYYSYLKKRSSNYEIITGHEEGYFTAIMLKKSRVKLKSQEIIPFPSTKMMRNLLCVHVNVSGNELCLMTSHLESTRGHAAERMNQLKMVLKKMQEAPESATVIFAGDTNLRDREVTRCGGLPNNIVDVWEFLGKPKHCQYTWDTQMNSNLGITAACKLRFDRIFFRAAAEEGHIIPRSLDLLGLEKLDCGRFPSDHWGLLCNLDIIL
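Evaluation: % inhibition relative to enzyme-containing and enzyme-free wells. Material: recombinant human TDP2. Benchmarks: enzyme-free and DMSO wells. Timing: enzyme reaction with compound for 2 h at 37 °C. Compound dosing: 12.8 µM only. Measured by: p-Nitrophenol epi absorbance. Reagent: T5PNP substrate at 5 mM, a TopII-DNA adduct mimic. Replication: single well per compound.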
ASAP1 inh = blocks human ASAP1-stimulated Arf1 GTP hydrolysis | GDP FP detection | inhibition, % at 16.5 µM | 360,000 compounds, 0.19% hits; in the data active = inhibition above about 25%;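 note: 0% = vehicle with enzyme and substrate and 100% = no enzyme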
UHRF1 MBD2 ctr = blocks human UHRF1 binding to methylated DNA; Q96T88; UHRF1 binding to methylated oligo, TR-FRET; inhibition, % at 4.4 µM; 370,000 compounds, 0.75% hits; in the data active = inhibition above about 21%;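 note: UHRF1 SRA domain binding a hemimethylated CpG hairpin DNA probe; 0% = median of test compound wells and 100% = reference inhibitor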
MBD2 inh = MBD2-methylated oligo binding inhibition. AID 686964. inhibition, % at 4.4 µM. 370,000 compounds, 0.31% hits. TR-FRET, MBD2 binding to methylated oligonucleotide; in the data active = inhibition above about 13%
LEDGF integ inh = blocks HIV-1 LEDGF/p75-dependent DNA integration | TR-FRET IN-LEDGF/p75 DNA integration, Eu/Cy5 | inhibition, % at 3.7 µM | 370,000 compounds, 0.64% hits | AID 743269;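 active = inhibition above the screen-wide mean plus 3 SD, cut at about 13% in these data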;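 note: signal is the Cy5 over europium emission ratio at 671 and 618 nm; 0% = plate median of compound wells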
ARFGAP1 inhibitor = inhibitors of rat ARFGAP1; Arfgap1-stimulated ARF1 GTP hydrolysis, GDP FP detection; inhibition, % at 16.5 µM; 360,000 compounds, 0.26% hits;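 active = inhibition above a per-plate limit, mean inhibition of low control wells plus 3 SD, cut at about 25% in these data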;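 note: 0% = DMSO wells with enzyme and 100% = wells lacking Arfgap1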
Target sequence (Q62848 1-136 limits assumed): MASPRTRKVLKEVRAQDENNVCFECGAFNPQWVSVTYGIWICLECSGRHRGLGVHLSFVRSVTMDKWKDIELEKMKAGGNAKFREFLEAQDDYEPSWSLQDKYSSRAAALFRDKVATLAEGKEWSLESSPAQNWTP
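system = rat Arfgap1 catalytic domain, aa 1-136 | technique = FP, GDP Alexa 633 tracer displaced from anti-GDP antibody, 620/688 nm | compound = one concentration, 16.5 µM, DMSO 1.26% | medium = HEPES-based buffer, pH 7.5 | timing = compound-enzyme preincubation 20 min, reaction 120 min, detection 60 min, 25 °C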
ARFGAP1 inh conf = confirmation of rat ARFGAP1 inhibitors; shares compounds with ARFGAP1 inhibitor; ARFGAP1-stimulated ARF1 GTP hydrolysis, GDP tracer FP; inhibition, % at 16.5 µM; 890 compounds, 30% hits; AID 651608;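 active = average inhibition over triplicates above the hit cutoff set in the earlier primary screen, cut at about 25% in these data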;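 note: 0% = Arfgap1 plus ARF1-GTP with DMSO and 100% = wells lacking Arfgap1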
Numbers without * were called inactive; x = no result shown.

SMILES	TDP2 inh	ASAP1 inh	UHRF1 MBD2 ctr	MBD2 inh	LEDGF integ inh	ARFGAP1 inhibitor	ARFGAP1 inh conf
COc1ccc(-n2c(SCC(=O)O)nc3sc4c(c3c2=O)CCCC4)cc1	-5	20	1	0	2	35*	52*
COc1ccc([N+](=O)[O-])cc1CN1CCN(c2ncc(Cc3ccccc3)cn2)CC1	0	-4	-2	-5	1	26*	-2
O=C(COC(=O)C12CC3CC(CC(C3)C1)C2)N1CCN(S(=O)(=O)c2ccccc2)CC1	-3	-10	1	0	1	29*	3
CCOc1cc(/C=C/C(=O)Nc2ccc(C(=O)NCCN(CC)CC)cc2)ccc1OCC(C)C	-4	22	1	-1	-3	28*	26*
COC(=O)c1ccc(Nc2nc(-c3ccncc3)nc3ccccc23)cc1	-18	17	9	0	-1	34*	34*
O=C(NCC1COc2ccccc2O1)c1ccc(NC(=O)C(Cl)Cl)cc1 (centres undefined)	-2	x	0	-4	1	x	x
O=C(c1cccc(F)c1)N(Cc1ccccn1)CC1CCCO1 (centres undefined)	-1	x	0	3	1	x	x
O=C(O)c1ccccc1-c1ccc(/C=C/c2cc(C(F)(F)F)[nH]c(=O)n2)o1	-3	1	-18	-10	5	4	x
O=C1NC(c2ccccc2)=C(c2nc3ccccc3s2)C(c2ccc(F)cc2)N1 (centres undefined)	5	11	1	-4	11	32*	2
Cc1ccc(OCC(=O)Oc2cccc(C)c2)cc1	-10	8	2	-1	5	26*	-5
O=C(O)c1ccc(NC2=C(N3CCOCC3)C(=O)c3ccccc3C2=O)cc1	22	24	-3	-6	2	18	x
Oc1nc(Nc2cccc(Cl)c2)sc1/C=C1\C=Nc2ccccc21	-4	19	3	3	1	25*	21
COc1ccc(N2CCN(C(=O)c3ccc(C(C)(C)C)cc3)CC2)cc1	8	4	3	-2	-1	28*	-4
C[C@H]1[C@@H](OC(=O)NC2CCCCC2)CC[C@@]23CCCN2C(=O)CCC[C@@H]13	-9	x	-2	1	-3	x	x
Cc1ccc(NC(=O)CSc2nc(C)cc(=O)[nH]2)c(C)c1	-4	x	0	1	0	x	x
CCn1nc(NC(=O)c2cccnc2)c2cc3ccccc3nc21	-14	9	-5	-1	0	27*	8
O=S1(=O)c2c(cccc2N2CCC[C@H]2CO)O[C@H]2CCN1C2	-2	x	5	3	3	x	x
Cc1cc2nc(-c3ccco3)c(CC(C)(C)C)n2c(C)c1Br	2	-24	10	-3	6	12	x
CCOC(=O)[C@@]12CCCC=C1N(CCc1ccc(Cl)cc1)C(=O)[C@H]2CC(=O)NCCc1ccccc1OC	-9	x	-2	-6	6	x	x
CCOC(=O)C(C)(C)N(Cc1cccc(C)c1)S(=O)(=O)c1cccc([N+](=O)[O-])c1	10	-11	-3	1	0	35*	1
COc1ccc(-n2c(=S)[nH]c3cc(C(=O)Nc4ccc(F)cc4)ccc3c2=O)c(OC)c1	-6	16	4	4	-9	25*	13
CCCN1CN=C(NS(=O)(=O)c2ccc(C)cc2)NC1	12	-4	1	2	1	-3	x
C[C@@H](O[Si](c1ccccc1)(c1ccccc1)C(C)(C)C)[C@H]1C(=O)N[C@H](Cc2cn(S(=O)(=O)c3ccccc3)c3ccccc23)C(=O)N1C	-4	x	3	4	-2	x	x
O=[N+]([O-])c1cccc(/C=C/c2nc3ccc([N+](=O)[O-])cc3[nH]2)c1	7	7	1	-6	1	25*	26*
Cc1cc2nn(-c3cccc4ccccc34)nc2cc1N	-2	17	2	5	1	9	x
SMILES	TDP2 inh	ASAP1 inh	UHRF1 MBD2 ctr	MBD2 inh	LEDGF integ inh	ARFGAP1 inhibitor	ARFGAP1 inh conf
O=C(CSc1ncn[nH]1)NCc1ccccc1Cl	2	-3	-3	3	-1	25*	-2
COc1ccc(CCNC(=O)CN(c2ccccc2OC)S(C)(=O)=O)cc1	10	-1	-2	2	-1	28*	-6
O=C(OCC#CCSc1nnc(-c2ccccc2F)o1)c1ccc(F)cc1	6	x	-2	-6	3	x	x
CCOC(=O)[C@]12CCCC=C1N(Cc1ccccc1)C(=O)[C@H](CC(=O)NCc1ccccc1)C2	-8	-2	1	2	1	13	x
COc1cccc(NC(=O)C2CCCN2C(=O)Nc2ccc(Cl)cc2)c1 (centres undefined)	13	x	2	2	-3	x	x
O=C(O)CCC(=O)Nc1cccc(C(=O)Nc2cccc(Cl)c2)c1	2	4	2	-1	-2	63*	0
CCOC(=O)[C@@]12CCC3=C1N(CCC3)C(=O)[C@H](CC(=O)N1CCC(c3ccccc3)CC1)C2	-4	x	0	3	-3	x	x
Cc1ccc(C)c(N(C(=O)Cn2nnc(-c3cccs3)n2)C(C(=O)NC2CCCC2)c2ccncc2)c1 (centres undefined)	9	-9	1	3	1	31*	-3
O=C1CCc2cc(S(=O)(=O)N3CCN(Cc4cccc5c4OCO5)CC3)ccc2N1	-3	x	1	-3	1	x	x
Nc1cccc(C(=O)Nc2ccc3nc(-c4cccnc4)[nH]c3c2)c1	-16	8	1	-7	2	29*	8
O=C(N/N=C/C(Cl)=C/c1ccccc1)c1ccc2c(c1)OCO2	-1	23	-5	3	0	29*	36*
CSc1nnc(CNS(=O)(=O)c2ccc(F)cc2)n1C	0	5	0	-2	1	-8	x
CC#CCN(Cc1ccco1)C(=O)C1CCC(=O)N(CCc2cccc(F)c2)C1 (centres undefined)	0	-2	-1	-2	-3	28*	-3
Nc1nc(SCC(=O)N2N=C3/C(=C\c4ccco4)CCCC3C2c2ccco2)n[nH]1 (centres undefined)	-10	-9	-1	-6	2	-6	x
C/C(=N\N1C(=O)c2ccccc2NC1c1ccccc1)c1ccccc1O (centres undefined)	8	-7	-2	0	-4	27*	-1
COc1ccc(CCNC(=O)c2cc3c(C)nn(-c4ccccc4)c3s2)cc1OC	3	x	-2	-3	-2	x	x
Nc1[nH]c2cc(C(F)(F)F)ccc2c1C(=O)NCc1ccc(F)cc1	0	x	0	3	-1	x	x
